The source made the active and inactive calls. No cut-off for these calls is given here.
Legend:
[1] = target: Histone deacetylase 1 (Homo sapiens, UniProt Q13547); assay: Inhibition of HDAC1
[2] = Metabolic stability in human liver microsomes assessed as compound remaining at 0.5 mg after 15 mins; type: ADME, Microsome; conditions: read-out: Stability
[3] = target: Cytochrome P450 3A4 (Homo sapiens, UniProt P08684); assay: Inhibition of CYP3A4; type: ADME
[4] = target: T1, NAD-dependent protein deacetylase sirtuin-1 (Homo sapiens) (UniProt Q96EB6); assay: Inhibition of SIRT1 in human HCT116 cells assessed as increase in acetylated p53 at 1 to 10 uM after 8 hrs by Western blot analysis; type: cell-based; conditions: HCT-116
T1 sequence (whole entry): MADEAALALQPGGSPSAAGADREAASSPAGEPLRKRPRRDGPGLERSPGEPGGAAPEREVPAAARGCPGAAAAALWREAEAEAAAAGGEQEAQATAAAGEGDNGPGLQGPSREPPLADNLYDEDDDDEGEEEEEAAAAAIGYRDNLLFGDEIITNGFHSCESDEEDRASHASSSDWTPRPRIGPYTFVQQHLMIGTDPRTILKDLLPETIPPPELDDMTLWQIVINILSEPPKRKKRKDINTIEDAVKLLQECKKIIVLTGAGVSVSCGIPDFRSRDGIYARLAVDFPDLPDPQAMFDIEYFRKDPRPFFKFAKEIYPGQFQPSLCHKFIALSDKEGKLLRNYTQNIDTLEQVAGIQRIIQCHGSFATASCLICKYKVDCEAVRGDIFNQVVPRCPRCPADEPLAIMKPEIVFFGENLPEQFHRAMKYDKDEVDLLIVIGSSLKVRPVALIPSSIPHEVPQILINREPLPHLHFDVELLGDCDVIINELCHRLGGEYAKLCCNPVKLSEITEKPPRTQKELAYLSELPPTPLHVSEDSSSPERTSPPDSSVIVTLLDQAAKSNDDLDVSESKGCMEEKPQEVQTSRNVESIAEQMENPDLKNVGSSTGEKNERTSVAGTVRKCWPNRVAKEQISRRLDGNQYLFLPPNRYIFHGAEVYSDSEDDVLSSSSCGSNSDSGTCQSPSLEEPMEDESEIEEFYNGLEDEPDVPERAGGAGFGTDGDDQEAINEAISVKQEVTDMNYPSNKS
Method in brief: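 HCT116 cells grown in McCoy's 5A with 10% FBS. 5×10⁵ cells exposed 8 h to compound at 1 or 10 μM, alongside 20 μM etoposide. SDS lysates equalized by Bradford assay and run on 15% SDS-PAGE, then blotted onto nitrocellulose. Blots probed overnight at 4 °C for acetyl-p53, p53, acetyl-α-tubulin and α-tubulin, and detected by ECL. Signal given as acetylated/total protein ratio.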

[5] = target: Cytochrome P450 2D6 (Homo sapiens, UniProt P10635); assay: Inhibition of CYP2D6; type: ADME
[6] = target: T2, Histone deacetylase 11 (Homo sapiens, UniProt Q96DB2); assay: Inhibition of HDAC11
T2 sequence (Q96DB2 whole entry): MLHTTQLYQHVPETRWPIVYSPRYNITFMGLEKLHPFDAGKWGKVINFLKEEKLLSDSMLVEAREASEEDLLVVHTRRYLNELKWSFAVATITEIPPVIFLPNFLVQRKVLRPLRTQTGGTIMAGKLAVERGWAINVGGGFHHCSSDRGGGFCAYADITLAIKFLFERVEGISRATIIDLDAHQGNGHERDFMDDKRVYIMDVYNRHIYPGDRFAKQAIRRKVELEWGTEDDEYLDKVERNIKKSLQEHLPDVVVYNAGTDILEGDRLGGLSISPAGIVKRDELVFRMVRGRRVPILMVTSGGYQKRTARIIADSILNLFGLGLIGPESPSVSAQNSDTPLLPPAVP

[7] = target: T3, Histone deacetylase 8 (Homo sapiens, UniProt Q9BY41); assay: Inhibition of HDAC8
T3 sequence (Q9BY41 whole entry): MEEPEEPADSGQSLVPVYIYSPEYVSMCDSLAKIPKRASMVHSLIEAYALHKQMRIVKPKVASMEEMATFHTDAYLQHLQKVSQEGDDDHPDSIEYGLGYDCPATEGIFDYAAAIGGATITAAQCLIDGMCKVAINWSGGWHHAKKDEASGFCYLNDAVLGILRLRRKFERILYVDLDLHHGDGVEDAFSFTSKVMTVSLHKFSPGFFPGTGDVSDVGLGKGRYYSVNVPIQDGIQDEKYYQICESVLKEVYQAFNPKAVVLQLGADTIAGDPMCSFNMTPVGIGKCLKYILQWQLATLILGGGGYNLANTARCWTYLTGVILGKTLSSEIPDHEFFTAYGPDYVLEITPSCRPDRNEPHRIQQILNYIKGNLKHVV

[8] = target: T4, NAD-dependent protein deacetylase sirtuin-2 (Homo sapiens) (UniProt Q8IXJ6); assay: Binding affinity to recombinant SIRT2 by surface plasmon resonance assay
T4 sequence (whole entry): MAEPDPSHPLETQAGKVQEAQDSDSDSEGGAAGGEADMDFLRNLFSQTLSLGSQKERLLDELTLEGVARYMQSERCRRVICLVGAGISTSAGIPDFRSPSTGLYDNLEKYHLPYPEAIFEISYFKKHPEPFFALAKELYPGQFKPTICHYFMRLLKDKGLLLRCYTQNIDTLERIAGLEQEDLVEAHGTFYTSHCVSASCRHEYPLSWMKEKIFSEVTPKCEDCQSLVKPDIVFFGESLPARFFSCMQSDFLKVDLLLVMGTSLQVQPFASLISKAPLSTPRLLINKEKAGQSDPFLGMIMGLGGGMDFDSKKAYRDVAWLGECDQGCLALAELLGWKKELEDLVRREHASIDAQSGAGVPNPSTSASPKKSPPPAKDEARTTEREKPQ

[9] = target: Histone deacetylase 2 (Homo sapiens, UniProt Q92769); assay: Inhibition of HDAC2
Chain of Histone deacetylase 2 (Q92769 whole entry): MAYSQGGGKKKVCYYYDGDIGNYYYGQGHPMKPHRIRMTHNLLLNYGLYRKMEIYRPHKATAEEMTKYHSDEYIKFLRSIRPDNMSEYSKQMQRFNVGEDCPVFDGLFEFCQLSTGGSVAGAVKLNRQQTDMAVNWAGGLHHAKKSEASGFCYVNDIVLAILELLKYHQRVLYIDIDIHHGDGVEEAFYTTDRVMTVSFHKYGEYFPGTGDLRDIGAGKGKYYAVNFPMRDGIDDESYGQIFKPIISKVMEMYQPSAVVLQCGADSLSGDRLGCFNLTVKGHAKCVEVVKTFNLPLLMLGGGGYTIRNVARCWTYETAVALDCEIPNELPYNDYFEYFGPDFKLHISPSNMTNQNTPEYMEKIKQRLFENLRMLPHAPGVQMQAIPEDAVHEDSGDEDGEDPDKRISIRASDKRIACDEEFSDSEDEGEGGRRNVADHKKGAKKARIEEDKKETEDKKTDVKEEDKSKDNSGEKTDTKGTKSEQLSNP

Chain of Histone deacetylase 1 (Q13547 whole entry): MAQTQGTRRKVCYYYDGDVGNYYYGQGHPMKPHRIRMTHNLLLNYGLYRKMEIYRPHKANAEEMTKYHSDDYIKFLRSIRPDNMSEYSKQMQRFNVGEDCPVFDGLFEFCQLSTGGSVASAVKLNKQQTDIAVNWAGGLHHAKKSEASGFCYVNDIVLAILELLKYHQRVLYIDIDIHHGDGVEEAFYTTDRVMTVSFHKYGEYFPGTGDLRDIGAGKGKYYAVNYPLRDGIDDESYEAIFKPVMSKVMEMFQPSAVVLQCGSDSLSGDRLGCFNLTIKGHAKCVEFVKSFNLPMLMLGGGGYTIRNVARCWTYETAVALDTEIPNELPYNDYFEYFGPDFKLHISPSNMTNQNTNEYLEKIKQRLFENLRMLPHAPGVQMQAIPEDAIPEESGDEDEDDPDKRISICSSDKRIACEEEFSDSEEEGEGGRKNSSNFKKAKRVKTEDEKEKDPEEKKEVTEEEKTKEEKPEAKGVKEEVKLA
Chain of Cytochrome P450 3A4 (P08684 whole entry): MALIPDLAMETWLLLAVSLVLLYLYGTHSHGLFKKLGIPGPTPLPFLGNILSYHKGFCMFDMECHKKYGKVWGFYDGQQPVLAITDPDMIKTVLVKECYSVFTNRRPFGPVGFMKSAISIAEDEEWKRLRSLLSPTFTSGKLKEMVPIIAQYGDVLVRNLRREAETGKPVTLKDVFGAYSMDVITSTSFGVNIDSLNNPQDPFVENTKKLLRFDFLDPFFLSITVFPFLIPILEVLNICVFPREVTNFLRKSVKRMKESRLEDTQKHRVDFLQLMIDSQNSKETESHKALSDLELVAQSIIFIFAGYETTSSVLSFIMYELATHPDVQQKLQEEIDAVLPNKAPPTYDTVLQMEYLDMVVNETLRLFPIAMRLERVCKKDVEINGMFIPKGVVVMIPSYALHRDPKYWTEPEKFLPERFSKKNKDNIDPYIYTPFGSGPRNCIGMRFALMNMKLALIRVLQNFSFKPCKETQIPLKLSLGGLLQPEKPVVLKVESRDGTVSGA
Chain of Cytochrome P450 2D6 (P10635 whole entry): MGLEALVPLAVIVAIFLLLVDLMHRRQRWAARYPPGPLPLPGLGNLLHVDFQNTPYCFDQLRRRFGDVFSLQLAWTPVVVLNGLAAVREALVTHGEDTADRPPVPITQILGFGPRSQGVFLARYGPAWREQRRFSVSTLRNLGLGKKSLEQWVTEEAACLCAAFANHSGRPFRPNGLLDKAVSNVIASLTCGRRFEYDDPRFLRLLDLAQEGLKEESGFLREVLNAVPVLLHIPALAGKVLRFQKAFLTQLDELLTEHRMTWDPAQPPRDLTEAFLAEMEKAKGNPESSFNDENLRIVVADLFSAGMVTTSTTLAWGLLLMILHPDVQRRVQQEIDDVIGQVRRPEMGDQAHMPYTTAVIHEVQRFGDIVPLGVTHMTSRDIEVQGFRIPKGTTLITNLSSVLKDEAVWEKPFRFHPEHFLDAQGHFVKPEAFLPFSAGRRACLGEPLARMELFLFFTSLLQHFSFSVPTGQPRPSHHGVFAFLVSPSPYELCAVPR

- IC50 [1]: > 30 µM
- remaining at 0.25 h [2]: 64%
- IC50 [3]: > 10 µM
- inhibition [4]: inactive
- IC50 [5]: > 10 µM
- IC50 [6]: > 30 µM
- IC50 [7]: > 30 µM
- Activity [8]: Dose-dependent effect
- IC50 [9]: > 30 µM
Compound: NC(=O)c1ccccc1Nc1cccc(OCCc2ccccc2)c1

Source: ChEMBL document CHEMBL2150931, “Design, synthesis, and biological activity of a novel series of human sirtuin-2-selective inhibitors” (J Med Chem, 2012)
